Assay results as given in the EternaBench riboswitch data.

What was measured:
MS2 coat protein [1] = assay: apparent Kd, MS2 coat protein; higher = weaker binding; RNA-MaP array; tryptophan 2.4 mM where present
Procedure, shortened: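 Stalled E. coli RNA polymerase transcribed the designs on Illumina sequencing-chip clusters. SNAP-549-labelled MS2 coat protein was titrated from 0.7 or 1.5 nM, doubling to 3 µM, without and then with constant ligand, in 100 mM Tris-HCl pH 7.5, 80 mM KCl, 4 mM MgCl2, BSA, DTT, yeast tRNA and Tween-20. Per-cluster binding curves were fitted to green signal normalised to red-channel RNA signal and control-cluster median Fmax. The apparent Kd is the median of the filtered fits.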

MS2 coat protein [2] = assay: apparent Kd, MS2 coat protein; higher = weaker binding; RNA-MaP array
Procedure, shortened: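 The designed RNAs, transcribed from sequenced DNA templates on an Illumina sequencing chip, were incubated with fluorescently labeled MS2 coat protein at room temperature. Protein ranged from 1.5 nM to 3 μM, with 0.8–1.5 h incubation at the lowest and 10–20 min at the highest concentrations, in Tris-HCl pH 7.5 buffer with KCl, MgCl2, BSA, DTT, tRNA and Tween20, with or without input ligand. The median of per-cluster binding-curve fits gives the apparent Kd, and designs measured on fewer than 10 clusters were excluded.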

[3] = designed as: ON switch for tryptophan, no ligand
[4] = ligand present: tryptophan, designed as: ON switch for tryptophan
[5] = designed as: OFF switch for tryptophan, no ligand
[6] = ligand present: tryptophan, designed as: OFF switch for tryptophan
[7] = designed as: OFF switch for flavin mononucleotide, no ligand
[8] = ligand present: flavin mononucleotide, designed as: OFF switch for flavin mononucleotide

| Sequence | apparent Kd (MS2 coat protein [1]; [3]) [nM] | apparent Kd (MS2 coat protein [1]; [4]) [nM] | apparent Kd (MS2 coat protein [1]; [5]) [nM] | apparent Kd (MS2 coat protein [1]; [6]) [nM] | also measured |
| --- | --- | --- | --- | --- | --- |
| AUUCAUGAAAACAUGACAUGAGGAUCACUCCGAGGACCGGUACGGCCGCCACUCGCGAGGAGGCACAUGAGGAUCACCCAUGUUA | 114 | 82.8 |  |  |  |
| UAUCGUCAGACGGCCGCCACUAGAACAUGAGGAUCACCCAUGUAAGUGGCUGGUUCAUGGGUGUCUAGGACCGGGUCUGACGAAU |  |  | 17.2 | 37.2 |  |
| ACAUGAGGAUCACCCAUGUACAUCACCCGACGAGGACCGGUACGGCCGCCACUCGGGUAUAUAUUUACAUCGGGUGAUUUUACGU | 16.7 | 18 |  |  |  |
| CGAGUAAGAACAAUCGAAUAACGGUUUUCGCGAGGACCGGUACGGCCGCCACUCGUGUGAAAUAACACAUGAGGAUCACCCAUGU | 23.1 | 20 |  |  |  |
| CUACAUUUGUAGAAACCGGUCAACAAUAUUCGAGGACCGGUACGGCCGCCACUCGUAUAAUUUAAUACAUGAGGAUCACCCAUGU | 14.8 | 15.9 |  |  |  |
| UACAUGAGGAUCACCCAUGUAUAACCGGUACGAGGACCGGUACGGCCGCCACUCGAAACAUGAGGAUCACCCAUGUGCUACUAUU | 34.5 | 35.6 |  |  |  |
| AUUACAUGAGCAUCAGCACAUGAGGAUCACCGAGGACCGGUACGGCCGCCACUCGACACAUGAGGAUCACCCAUGUGUUGUUGUU |  |  | 286 | 244 |  |
| GUGCUGGUAUCGGCCGCCACUGUAACAUGACAUCCCAGGGCCGACAUGAGGAUCACCCAUGUUAACAGGACCGGGAUAUCAACGA |  |  | 14.2 | 25.4 |  |
| UUCAGCUAGUCGGCCGCCACUACAUGAGGAUCACCCAUGUAAUCCUAACACUGCUUCGGCAGUGGUAGGACCGGGACUAGCUGAG |  |  | 10.6 | 17.1 |  |
| GCGGACAUGAGGAUCACCCAUGUAAAUCCUCGAGGACCGGUACGGCCGCCACUCGAACGAGUGGCACGCGAGUGCGCACUCGCGU | 24.7 | 25.4 |  |  |  |
| AAUGCCGGAUCGGCCGCCACUGGUUGGCUCUGUGUACAUGAGGAUCACCCAUGUCCAUCCCAAACCAGGACCGGGAUCUUUGUGU | 13.1 | 8.83 |  |  |  |
| UAUCGUCAGACGGCCGCCACUAGAACAUGAGGAUCACCCAUGUAGGCGGCCGAUUCCUCAUUAACUAGGACCGGGUCUGACGAAU |  |  | 8.13 | 9.67 |  |
| AGGUGACAUGAGGAUCACCCAUGUGGCUUACGAGGACCGGUACGGCCGCCACUCGGUGUGACCUCCGCAUUCACAUAAUAAUCUU | 53.9 | 45.3 |  |  |  |
| GCUACAUGAGGAUCACCCAUGUAUGCGAGCCGAGGACCGGUACGGCCGCCACUCGCUUAACAUGAGGAUCACCCAUGUUGCUCGC | 24 | 14.8 |  |  |  |
| UACCCAUGAGUUGGAAAAGCUCAUGGGUAUCGAGGACCGGUACGGCCGCCACUCGGCUGUACAUGAGGAUCACCCAUGUCAGGGU | 432 | 585 |  |  |  |
| AUCAUAAUAGACUCGUUAGAUUAUAUGGAACGAGGACCGGUACGGCCGCCACUCGUGAUGUACAUGAGGAUCACCCAUGUUAGCU | 14.7 | 15.2 |  |  |  |
| ACGUCGCAUAGGAAAACUAUGUGACGAAAUCGAGGACCGGUACGGCCGCCACUCGUCCUCAACAUGAGGAUCACCCAUGUAAUAA |  |  | 18.7 | 36.6 |  |
| CAAUAUAUAGCGGCCGCCACUUACUCAUGAGGUAACAACAUGAGGAUCACCCAUGUUUGAGGAUCAAGGACCGGGCUAUAUAUUG | 27.1 | 19.9 |  |  |  |
| CUCCCGUGGUCGGCCGCCACUGGAGGCCUCGCGCGACAUGAGGAUCACCCAUGUUGGCCCGGCUUCAGGACCGGGAUCGCGUGAG | 12.4 | 11.4 |  |  |  |
| CCUAUGCAGUCGGCCGCCACUGAUAAAAUUAUUUUUACCUCAGAAACAUGAGGAUCACCCAUGUACAGGACCGGGACUGUAUAGG |  |  | 18.1 | 38.5 |  |
| AAACAUGAGGAUCACCCAUGUUCUCCUGUCCGAGGACCGGUACGGCCGCCACUCGGUUCUCGGGAGGAUGGUCAAAGACUAUCCA | 13.7 | 13.6 |  |  |  |
| GAUAUAUACUCGGCCGCCACUGAGAGAGUCAUGUAAACAUGAGGAUCACCCAUGUAAUAUAUAUACAGGACCGGGAGUAUAUUAA |  |  | 14.8 | 14.2 |  |

| Sequence | apparent Kd (MS2 coat protein [1]; [3]) [nM] | apparent Kd (MS2 coat protein [1]; [4]) [nM] | apparent Kd (MS2 coat protein [1]; [5]) [nM] | apparent Kd (MS2 coat protein [1]; [6]) [nM] | also measured |
| --- | --- | --- | --- | --- | --- |
| GGACUCGUCACGGCCGCCACUGCGGUGGUGUGACAUGAGGAUCACCCAUGUUGUCAUGCGGCCCUUAGGACCGGGUGUCGCGUCC |  |  | 63.1 | 67.1 |  |
| GGAUUCGGCACGGCCGCCACUGCGGUGGUGUGACAUGAGGAUCACCCAUGUUGUCAUGCGGCCCUUAGGACCGGGUGGCGUUUCC |  |  | 49.7 | 63.7 |  |
| ACUCGACCAUCAGCCAUUUGUGAAUCACGGCGAGGACCGGUACGGCCGCCACUCGACAUGAGGAUCACCCAUGUAAGACCGGUGU |  |  | 25.8 | 50.3 |  |
| UGUACCAUGUCGGCCGCCACUCAUGAUAAACAUGAGGAUCACCCAUGUAGCGUCAAAGACGCUAUGAGGACCGGGACAUGGUACU | 35 | 12.2 |  |  |  |
| AGCAACAAGUCGGCCGCCACUCUUUUAACAUGAGGAUCACCCAUGUUUAUAUCAUGGUUUUAAUAGAGGACCGGGACAGUUGCAU |  |  | 35.1 | 41.8 |  |
| CUAUUUAUAGCGGCCGCCACUUACUCAUGAGGUAACAACAUGAGGAUCACCCAUGUUUGAGGAUCAAGGACCGGGCUAUGGAUAG | 26 | 20.1 |  |  |  |
| AAUGUAUGGCACAUGAGGAUCACCCAUGUGCGAGGACCGGUACGGCCGCCACUCGGUCAAGGGAUCUUACCUCUAUACAUUAAUG |  |  | 10.4 | 18.8 |  |
| AAUAACAUGAGGAUCACCCAUGUAAGUAAACGAGGACCGGUACGGCCGCCACUCGAAUAAAUAAAGUACCGGUAAGAUCCAGGGA | 14.8 | 16.8 |  |  |  |
| CAAUGCAGGUCGGCCGCCACUACACACAUGAGGAUCACCCAUGUAGUUACUGGGUGAAGUGGCAGUAGGACCGGGACCUGCAUAA | 373 | 265 |  |  |  |
| GUAGCGACGACGGCCGCCACUCACACGAGAGGGUAGACCAACCUUCACAUGAGGAUCACCCAUGUGAGGACCGGGUUGUCGGUAC |  |  | 24 | 171 |  |
| GGGUACAUCACGGCCGCCACUCAUGUAAAUACAUGAGGAUCACCCAUGUCGAUGGAGACAUCGGAGAGGACCGGGUGAUGUACCG | 338 | 272 |  |  |  |
| GCAUCCUAGUCGGCCGCCACUGCAUGUAGUUUUGCUACAUGGAAACAUGAGGAUCACCCAUGUAGCAGGACCGGGACUAGGAUGC | 27.5 | 11.5 |  |  |  |
| CCGUUCUCUGCGGCCGCCACUCAAGGAGCUACAUAGCUCCUAGACAUGAGGAUCACCCAUGUCGCGAGGACCGGGUAGAUUCUCC | 49.5 | 33.2 |  |  |  |
| AAUGUAUGGCACAUGAGGAUCACCCAUGUGCGAGGACCGGUACGGCCGCCACUCGGUCCUGGGAUCUUACAACUAUACAUUAAUG |  |  | 13.2 | 27 |  |
| AUAUAUACAUGAGGAUCACCCAUGUUAUUUCGAGGACCGGUACGGCCGCCACUCGAUAGAGUAGAAGUAACAUUUGUUAGAUGAU | 21.6 | 13.2 |  |  |  |
| GAGUAGAGGACGGCCGCCACUGAACAUGAGGAUCACCCAUGUCGUGAUCCGUUACCUAGGGUAGAUAGGACCGGGUCAUGUACUC |  |  | 42.6 | 42.5 |  |
| AAAAUAAUGGCGGCCGCCACUAACUCAUAUACAUCAUGUACAUGAGGAUCACCCAUGUAGGUGUAUAGGACCGGGCCAUAAUUAA |  |  | 18.6 | 25.6 |  |
| CUUGGCUGUGCGGCCGCCACUGGCUCAUCCUGCAUUACAUGAGGAUCACCCAUGUUGCGGCCUCCCAGGACCGGGCAUAGCCUGA | 253 | 139 |  |  |  |
| CCGGUCCACUAGGAUAUGCGGAGUGUAUAUCACGCAGAAGGAGUCACAUGAGGAUCACCCAUGUGCGUGGGUUG |  |  |  |  | apparent Kd (MS2 coat protein [2]; [7]): 9.4 nM; apparent Kd (MS2 coat protein [2]; [8]): 9.16 nM |
| UUGUGGUAGGCGCAUACUCAUUUAUACAAGCGAGGACCGGUACGGCCGCCACUCGGAAUAAAACAUGAGGAUCACCCAUGUACCG |  |  |  |  | apparent Kd (MS2 coat protein [2]; [5]): 13.7 nM; apparent Kd (MS2 coat protein [2]; [6]): 19.1 nM |
| AAUAAACGAGGAUAUACAGAUCAAGAUUAUCUAGUGAUCCUACAUGAGGAUCACCCAUGUAGAAGGCGAGAACA |  |  |  |  | apparent Kd (MS2 coat protein [2]; [7]): 51.1 nM; apparent Kd (MS2 coat protein [2]; [8]): 66.7 nM |
| CCAAGCAUAAUAGAUACCAGUCGUAUACCUCCAACAUGAGGAUCACCCAUGUGCUCAGUUGACCCUUGGCAGCUAUGCCUAUAGA |  |  |  |  | apparent Kd (MS2 coat protein [2]; designed as: ON switch for theophylline, no ligand): 39.6 nM; apparent Kd (MS2 coat protein [2]; ligand present: theophylline, designed as: ON switch for theophylline): 25.8 nM |
